Laboratory results as given in ChEMBL document CHEMBL4477254, “Synthesis and biological evaluation of some novel triazole hybrids of curcumin mimics and their selective anticancer activity against breast and prostate cancer cell lines” (Bioorg Med Chem Lett, 2016).

What was measured:
MDA-MB-231 [1] = test: Cytotoxicity against human MDA-MB-231 cells assessed as decrease in cell viability after 24 hrs by MTT assay; type: functional, cell-based; conditions: MDA-MB-231, 24 h
Summary of the method: (§1)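 Cell viability by MTT after 24 h compound exposure; curcumin as standard. IC50 in µM from three independent experiments, expressed as mean ± SE.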

MCF7 = test: Cytotoxicity against human MCF7 cells assessed as decrease in cell viability after 24 hrs by MTT assay; type: functional, cell-based; conditions: MCF7, 24 h; summary of the method: as §1
PC-3 [2] = test: Cytotoxicity against human PC3 cells assessed as decrease in cell viability after 24 hrs by MTT assay; type: functional, cell-based; conditions: PC-3, 24 h; summary of the method: as §1
DU-145 [3] = test: Cytotoxicity against human DU145 cells assessed as decrease in cell viability after 24 hrs by MTT assay; type: functional, cell-based; conditions: DU-145, 24 h; summary of the method: as §1
4T1 [4] = test: Cytotoxicity against mouse 4T1 cells assessed as decrease in cell viability after 24 hrs by MTT assay; type: functional, cell-based; conditions: 4T1, 24 h; summary of the method: as §1
PC-3 [5] = test: Potency index, ratio of curcumin IC50 to compound IC50 in human PC3 cells; type: functional
Summary of the method: (§2)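 IC50 came from an MTT viability assay after 24 h compound exposure, with curcumin run as the standard. Values are mean ± SE of three independent experiments. The index is the curcumin IC50 divided by the compound IC50 in the same cell line.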

4T1 [6] = test: Potency index, ratio of curcumin IC50 to compound IC50 in mouse 4T1 cells; type: functional; summary of the method: as §2
MDA-MB-231 [7] = test: Potency index, ratio of curcumin IC50 to compound IC50 in human MDA-MB-231 cells; type: functional; summary of the method: as §2
DU-145 [8] = test: Potency index, ratio of curcumin IC50 to compound IC50 in human DU145 cells; type: functional; summary of the method: as §2
HEK293 = test: Cytotoxicity against human HEK293 cells assessed as decrease in cell viability after 24 hrs by MTT assay; type: cell-based; conditions: HEK293, 24 h; summary of the method: as §1

Row | Compound | IC50 (MDA-MB-231 [1]) [µM] | IC50 (MCF7) [µM] | IC50 (PC-3 [2]) [µM] | IC50 (DU-145 [3]) [µM] | IC50 (4T1 [4]) [µM] | Ratio IC50 (PC-3 [5]) | Ratio IC50 (4T1 [6]) | Ratio IC50 (MDA-MB-231 [7]) | Ratio IC50 (DU-145 [8]) | IC50 (HEK293) [µM]
1 | COc1ccc(/C=C2\CN(C(=S)SCc3cn(Cc4ccccc4Cl)nn3)C/C(=C\c3ccc(OC)cc3)C2=O)cc1 | > 100 | > 100 | 60.1 | > 80 | > 100 | – | – | – | – | –
2 | COc1ccc(/C=C2\CN(C(=S)SCc3cn(Cc4ccccc4F)nn3)C/C(=C\c3ccc(OC)cc3)C2=O)cc1 | > 100 | 79.4 | 31.5 | 54.5 | 49.9 | <=5.7 | – | – | – | –
3 | COc1ccc(/C=C2\CN(C(=S)SCc3cn(Cc4ccc(F)cc4)nn3)C/C(=C\c3ccc(OC)cc3)C2=O)cc1 | > 100 | > 100 | 45.6 | 74.6 | > 100 | – | – | – | – | –
4 | Cc1ccc(/C=C2\CN(C(=S)SCc3cn(Cc4ccccc4Cl)nn3)C/C(=C\c3ccc(C)cc3)C2=O)cc1 | 93.2 | > 100 | > 80 | > 80 | 49.3 | – | <=9.3 | – | – | –
5 | COc1ccc(/C=C2\CN(Cc3cn(Cc4ccc(F)cc4)nn3)C/C(=C\c3ccc(OC)cc3)C2=O)cc1 | 70.7 | > 100 | 67.5 | 59.4 | 49.3 | – | <=9.3 | <=8.3 | – | –
6 | O=C1/C(=C/c2ccccc2F)CN(C(=S)SCc2cn(Cc3ccccc3F)nn2)C/C1=C\c1ccccc1F | 57.6 | 51.6 | > 80 | > 80 | 30.7 | – | <=9.3 | <=8.3 | – | –
7 | O=C1/C(=C/c2ccccc2F)CN(Cc2cn(Cc3ccccc3F)nn2)C/C1=C\c1ccccc1F | 16 | 6 | 19.7 | 10.6 | 6.5 | <=5.7 | <=9.3 | <=8.3 | ≤ 9.5 | 41.2
8 | COc1ccc(/C=C2\CN(Cc3cn(Cc4ccccc4Cl)nn3)C/C(=C\c3ccc(OC)cc3)C2=O)cc1 | > 100 | > 100 | 36.3 | 17.8 | 11.4 | <=5.7 | <=9.3 | – | ≤ 9.5 | –
9 | COc1ccc(/C=C2\CN(Cc3cn(Cc4cccc(Cl)c4)nn3)C/C(=C\c3ccc(OC)cc3)C2=O)cc1 | 98 | 99 | 32.5 | 15.4 | 56.6 | <=5.7 | – | – | ≤ 9.5 | > 100
10 | Cc1ccc(/C=C2\CN(C(=S)SCc3cn(Cc4ccccc4F)nn3)C/C(=C\c3ccc(C)cc3)C2=O)cc1 | 91.5 | > 100 | > 80 | 80 | 28.4 | – | <=9.3 | – | – | –
11 | COc1ccc(/C=C2\CN(C(=S)SCc3cn(Cc4cccc(Cl)c4)nn3)C/C(=C\c3ccc(OC)cc3)C2=O)cc1 | 32 | 32 | > 80 | > 80 | 69.7 | – | – | <=8.3 | – | > 100
12 | COC(=O)Nc1nc2cc(C(=O)c3cccs3)ccc2[nH]1 [NOCODAZOLE] | 1.1 | 0.42 | 2.5 | 2.2 | 1.3 | – | – | – | – | 5.1
13 | Cc1ccc(/C=C2\CN(Cc3cn(Cc4cccc(Cl)c4)nn3)C/C(=C\c3ccc(C)cc3)C2=O)cc1 | 9 | 10 | 29.3 | 33.1 | 29.3 | <=5.7 | <=9.3 | <=8.3 | ≤ 9.5 | 73.5
14 | Cc1ccc(/C=C2\CN(Cc3cn(Cc4ccccc4Cl)nn3)C/C(=C\c3ccc(C)cc3)C2=O)cc1 | 29 | 66.7 | 8.9 | 10.5 | 23.2 | <=5.7 | <=9.3 | <=8.3 | ≤ 9.5 | 91.5
15 | O=C1/C(=C/c2ccccc2F)CN(C(=S)SCc2cn(Cc3cccc(Cl)c3)nn2)C/C1=C\c1ccccc1F | > 100 | > 100 | 80 | > 80 | > 100 | – | – | – | – | –
16 | O=C1/C(=C/c2ccccc2F)CN(Cc2cn(Cc3ccccc3Cl)nn2)C/C1=C\c1ccccc1F | 16.5 | 10 | 7.1 | 7.5 | 5.3 | <=5.7 | <=9.3 | <=8.3 | ≤ 9.5 | 33.2
17 | O=c1[nH]cc(F)c(=O)[nH]1 [FLUOROURACIL] | 19 | – | 13.3 | 24.2 | 23 | – | – | – | – | 40
18 | Cc1ccc(/C=C2\CN(Cc3cn(Cc4ccc(F)cc4)nn3)C/C(=C\c3ccc(C)cc3)C2=O)cc1 | 26.8 | 29 | 65.6 | 49.7 | 57.2 | – | – | <=8.3 | – | –
19 | O=C1/C(=C/c2ccccc2F)CN(C(=S)SCc2cn(Cc3ccc(F)cc3)nn2)C/C1=C\c1ccccc1F | 58.8 | 56.9 | > 80 | 35.7 | 9.9 | – | <=9.3 | <=8.3 | – | 51.3
20 | Cc1ccc(/C=C2\CN(C(=S)SCc3cn(Cc4cccc(Cl)c4)nn3)C/C(=C\c3ccc(C)cc3)C2=O)cc1 | 83 | > 100 | > 80 | > 80 | 53.4 | – | – | – | – | –
21 | Cc1ccc(/C=C2\CN(C(=S)SCc3cn(Cc4ccc(F)cc4)nn3)C/C(=C\c3ccc(C)cc3)C2=O)cc1 | 45.6 | 81.6 | 45.5 | 38.8 | 29.3 | – | <=9.3 | <=8.3 | ≤ 9.5 | –
22 | COc1ccc(/C=C2\CN(Cc3cn(Cc4ccccc4F)nn3)C/C(=C\c3ccc(OC)cc3)C2=O)cc1 | 67.2 | ≥ 100 | 39.9 | 32.6 | 39.4 | – | <=9.3 | <=8.3 | ≤ 9.5 | > 100
23 | O=C1/C(=C/c2ccccc2F)CN(C(=S)SCc2cn(Cc3ccccc3Cl)nn2)C/C1=C\c1ccccc1F | 100 | 78.7 | > 80 | 46.3 | 43.6 | – | <=9.3 | – | – | –
24 | COc1cccc2c1C(=O)c1c(O)c3c(c(O)c1C2=O)C[C@@](O)(C(=O)CO)C[C@@H]3O[C@H]1C[C@H](N)[C@H](O)[C@H](C)O1 [DOXORUBICIN] | 1.6 | – | – | 1.6 | 0.99 | – | – | – | – | 7.2
